High-throughput results from PubChem BioAssay.
Shown are actives, neighbours in structure and some others; about 3% of the full set was active somewhere.
M4 PAM = positive allosteric modulators of human muscarinic M4 receptor; P08173; CHO-K1 hM4/Gqi5, Fluo-8 calcium fluorescence, ACh EC20; 0% = ACh EC20, 100% = maximal ACh; activation, % at 3 µM; hit rate 0.4% among 360,000; AID 624126;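 active = activation above its plate's cutoff, the mean activation of sample wells plus 3 SD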
TAAR1 agonist = agonists of human TAAR1 | Q96RJ0 | CHO RD-HGA16 TAAR1, Fluo-8 calcium fluorescence; vehicle wells 0%, saturating PEA agonist 100% | activation, % at 3 µM | hit rate 0.99% among 360,000 | AID 624467;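 active = activation above the mean activation of all test compounds in the run plus 3 SD, cut at about 38% in these data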
Target sequence (Q96RJ0 whole entry, looked up): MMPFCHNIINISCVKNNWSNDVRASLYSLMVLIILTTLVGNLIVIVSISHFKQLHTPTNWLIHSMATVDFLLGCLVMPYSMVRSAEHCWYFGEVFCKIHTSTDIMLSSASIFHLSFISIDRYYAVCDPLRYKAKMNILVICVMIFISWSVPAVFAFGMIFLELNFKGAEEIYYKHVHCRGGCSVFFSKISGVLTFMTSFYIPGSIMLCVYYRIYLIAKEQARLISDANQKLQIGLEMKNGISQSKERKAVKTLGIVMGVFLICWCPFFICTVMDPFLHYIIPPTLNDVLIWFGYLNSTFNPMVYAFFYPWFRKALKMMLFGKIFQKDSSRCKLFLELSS
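System: CHO RD-HGA16 cells carrying human TAAR1 plus Gα16; Incubation: 17-24 h seeding, 75 min 37 °C dye, 30 min RT; Measured by: Fluo-8 fluorescence, 5 s baseline then 140 s kinetic read; Control set: DMSO and PEA EC100; Replication: single well for each compound.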
TAAR1 antagonist = human TAAR1 antagonism. Q96RJ0. CHO RD-HGA16 TAAR1, Fluo-8 calcium fluorescence, antagonist. inhibition, % at 3 µM. hit rate 1.5% among 360,000. AID 624466;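 active = inhibition above a per-plate cutoff, the mean inhibition of test compounds on that plate plus 3 SD, cut at about 49% in these data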;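 also: 0% = DMSO plus EC80 beta-PEA response and 100% = DMSO alone without agonist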
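System: CHO RD-HGA16 cells bearing hTAAR1. Reagent: EC80 β-phenethylamine stimulus. Schedule: seeding 17-24 h prior, 75-min 37 °C, 30-min RT dye loading. Signal: Fluo-8 intracellular calcium dye fluorescence, real-time kinetic reads. Read-out: % inhibition from peak post-agonist over basal fluorescence ratio. Benchmarks: vehicle wells and EC80 agonist wells. Replicates: n of 1.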
CHRM4 antagonist = CHRM4 antagonism in calcium assay; P08173; hit rate 0.73% among 360,000; CHO-hM4 cells, ACh EC80, Fluo-8 calcium fluorescence; inhibition, % at 3 µM;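 active = inhibition above its plate's cutoff, the mean inhibition of sample wells plus 3 SD, cut at about 27% in these data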;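 also: 0% = acetylcholine EC80 with DMSO and 100% = DMSO without agonist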
CHRM4 agonist = CHRM4 agonism in calcium assay | hit rate 0.14% among 360,000 | activation, % at 3 µM | CHO-K1 hM4/Gqi5, Fluo-8 calcium fluorescence; vehicle 0%, full acetylcholine response 100% | AID 624127 | P08173;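 active = activation above the run mean over all test wells plus 3 SD, cut at about 32% in these data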;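 also: peak over basal fluorescence ratio per well then scaled between controls; 0% = DMSO wells and 100% = acetylcholine at EC100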
Numbers without * were called inactive; x = not tested or not shown.

SMILES	M4 PAM	TAAR1 agonist	TAAR1 antagonist	CHRM4 antagonist	CHRM4 agonist
Cc1ccc([C@H]2C[C@@H](O)[C@H](n3cc(C4CC4)nn3)CN2Cc2cccs2)cc1	17*	3	-30	-28	0
OCCNc1ncnc2c1cnn2Cc1ccccc1	-6	2	7	5	0
CC(=O)Nc1nc(COc2ccc3ccccc3c2)cs1	-11	38*	35	11	19
COc1ccc(C2C(C(=O)N3CCN(C)CC3)c3ccccc3C(=O)N2C2CCCCC2)cc1 (configuration not stated)	22*	0	12	-9	2
c1ccc(CCNc2ncnc3ccccc23)cc1	-6	16	29	22	14
COc1cccc(/C=C/C(=O)OCC(=O)Nc2ccc3c(c2)OCCO3)c1	11	12	-28	-9	1
COCCN1Cc2cc(C(=O)OC)c3c(c2C1=O)c1cc(F)ccc1n3S(=O)(=O)c1cccc(C)c1	x	5	-30	x	x
CCOc1ccc(NC(=O)Cn2sc3nc(C)cc(C)c3c2=O)cc1	-30	x	x	55*	18
CCCc1ccc2oc(C(=O)N(Cc3nccn3C)C(C)C)c(C)c2c1	17*	-1	-49	-28	2
Cc1ccc(S(=O)(=O)n2c(N)nc3ccccc32)cc1	-18	4	-3	86*	3
Cc1nn(CCCC(=O)Nc2cccnc2Cl)c(C)c1[N+](=O)[O-]	12	1	22	29*	1
CC(CC(=O)c1ccc(F)cc1)N1CCN(c2ccccc2)CC1 (configuration not stated)	1	6	-5	-8	1
COC(=O)[C@]12C[C@H](CC(=O)N3CCOCC3)C(=O)N(Cc3ccccc3)C1=C[C@H](C(C)C)O[C@@H]2C1CC1	x	1	-13	x	x
CC(=O)Nc1ccc(C(=O)N2CCCCC2c2cc(C(=O)N3CCOCC3)no2)cc1 (configuration not stated)	-4	7	-2	-5	3
CCOC(=O)[C@]12CCCC=C1N(Cc1ccc(Cl)cc1Cl)C(=O)[C@H](CC(=O)NCc1ccc(OC)c(OC)c1)C2	3	3	-23	-6	0
CCN(CC)CCN(C(=O)c1ccc([N+](=O)[O-])cc1)c1nc2ccc(OC)cc2s1	32*	0	-10	-14	1
O=C(NNc1c2ccccc2nc2ccccc12)c1ccc(O)cc1O	-12	15	61*	7	15
CCN1C(=O)/C(=C/C=C2\C=CN(CC)c3ccccc32)SC1=S	-7	2	-7	13	1
CCOC(=O)C1=C(COC(=O)/C=C/c2ccc(OC)cc2)NC(=O)NC1C (configuration not stated)	-1	13	43	-14	8
Cc1cc(C2=CC(=O)C[C@H](c3ccc(F)cc3)C2)ccc1F	-1	-2	14	-1	-1
O=C(Nc1c(Cl)cc2c(c1Cl)Cc1cc([N+](=O)[O-])ccc1-2)C(Cl)Cl	-2	9	4	-13	7
C#Cc1cccc(Nc2nc(NCCOC)nc3ccsc23)c1	-11	9	57*	14	18
Cc1cc(/C=N/n2c(COc3ccccc3)nc3ccccc3c2=O)c(O)c([N+](=O)[O-])c1	5	0	41	10	1
Cc1c(CC(=O)NCCCC(=O)O)c(=O)oc2cc3oc4c(c3cc12)CCCC4	-2	-1	-2	8	0
CC1=C(C)/C(=N\OS(=O)(=O)c2ccc(C)cc2)C=CC1=O	-9	6	52*	60*	12
SMILES	M4 PAM	TAAR1 agonist	TAAR1 antagonist	CHRM4 antagonist	CHRM4 agonist
CC(C)C[C@@H]1COc2cc(N3CCSCC3)ccc2S(=O)(=O)N1	2	-2	11	-7	1
C[C@H]1COc2cc(N3CCCC3)ccc2S(=O)(=O)N1	x	0	-2	x	x
C=CC[C@H](CC(=O)N(CCO)Cc1ccccc1)C(=O)N[C@H](COC(=O)[C@@H](CC=C)CC(=O)OC(C)(C)C)Cc1ccccc1	-10	11	52*	-10	19
CCCCN(C(=O)COC(=O)c1sccc1C)c1c(N)n(CCC)c(=O)[nH]c1=O	1	0	-1	6	1
Nc1nonc1-n1nnc(C(=O)N/N=C/c2cccnc2)c1CSc1ccc(Cl)cc1	-9	20	56*	7	18
CCc1ccc(-c2nc(CN3CCC(C(=O)N4CCN(c5ccccc5)CC4)CC3)c(C)o2)cc1	-27	28	-3	10	41*
Cc1ccc(S(=O)(=O)N(C)[C@H]2C[C@H]3c4cc(-c5ccc6c(c5)OCO6)ccc4CCN3C[C@H]2[C@H](C)O)cc1	x	1	-32	x	x
CC(C)c1ccc(CC(=O)N2CCC2(C)C(=O)Nc2cnc3ccccc3c2)cc1 (configuration not stated)	-6	5	17	-1	16
CCCC(=O)Nc1ccc(Cl)c(NC(=O)c2cccnc2Cl)c1	-2	39*	2	-7	2
Cc1ccc(-c2nc(C#N)c(NCCc3ccccn3)o2)cc1	7	1	-6	-9	0
COc1cc(F)ccc1Oc1cccc2c1S(=O)(=O)N(C1CC1)C[C@@H](COCc1ccccc1)O2	x	0	-3	x	x
CC(C)C[C@H]1CNC(=S)N1CC1CCN(CCCC2CCCC2)CC1	-14	0	-16	34*	1
CCCCn1c(Cc2ccccc2)n[nH]c1=S	-28	6	0	83*	0
Cc1cc(NCCCCCCCNc2cc(C)nc3cc([N+](=O)[O-])ccc23)c2ccc([N+](=O)[O-])cc2n1	-10	0	-12	43*	2
COc1cccc(-c2c(C(=O)N/N=C/c3sccc3C)nnn2-c2nonc2N)c1	-2	20	37	0	6
CCN(c1ccccc1)S(=O)(=O)c1ccc(C(=O)N(C)Cc2cccs2)cc1	1	11	49*	5	9
S=C(NCCC(c1ccccc1)c1ccccc1)Nc1ccc(Cl)cc1	-20	10	33	19	9
Cc1cc(NC(=O)c2c(F)cccc2Cl)n(-c2nc3ccccc3[nH]2)n1	-2	6	50*	12	-2
C[N+]12CCC(CC1)C(OC(=O)C(O)(c1ccccc1)c1ccccc1)C2 (configuration not stated)	-18	0	8	100*	0
CCN(CC)S(=O)(=O)c1cccc(C(=O)/C=C2/N(C)c3ccccc3C2(C)C)c1	2	1	59*	-6	3
CNc1ncnc2c1ncn2[C@H]1CN(CCOC)C[C@@H](CO)O1	-1	9	-40	-3	0
COC(=O)c1ccc(CNc2ccc(C(C)=O)cc2)cc1	-13	-1	-8	-12	10
O=C(Cc1ccccc1)Nc1cccc(-c2nnc(-c3ccco3)o2)c1	-6	22	35	1	8
COc1ccc(-c2noc(CCCC(=O)NCCc3ccccc3)n2)cc1OC	-1	58*	3	2	1
